Data on 21 compounds can be found in ChEMBL document CHEMBL2380280, “Xanthates and trithiocarbonates strongly inhibit carbonic anhydrases and show antiglaucoma effects in vivo” (J Med Chem, 2013).

Calls of active or inactive are those of the source. The rule behind the calls is not given here.

One experiment has as its target Carbonic anhydrase 9 (Homo sapiens, UniProt Q16790). In words: Inhibition of recombinant human CA9 transmembrane isoform preincubated for 15 mins by stopped-flow CO2 hydration assay.
Experiment [1] relates to Oryctolagus cuniculus. In words: Antiglaucoma activity in hypertensive New Zealand albino rabbit model assessed as decrease in carbomer-induced intraocular pressure at 2% administered to eye measured up to 200 to 250 mins by tanometric analysis. It counts as functional, organism-based. In short, it runs like this: (§1)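 Adult male New Zealand albino rabbits, 2−2.5 kg. Glaucoma induced by bilateral anterior-chamber injection of 0.1 mL 0.25% carbomer under im tiletamine/zolazepam plus xilazine anaesthesia. Once IOP was stably raised, drug was instilled into one eye and vehicle into the contralateral eye, three animals per drug. IOP was read by Tono-Pen tonometer after oxybuprocaine drops, before dosing and at 30, 60, 90, 120, 240 and 300 min.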

Experiment [2] has as its system Oryctolagus cuniculus. In words: Antiglaucoma activity in hypertensive New Zealand albino rabbit model assessed as decrease in carbomer-induced intraocular pressure at 2% administered to eye after 50 to 100 mins by tanometric analysis (reference value: 35 to 40 mmHg). It counts as functional. Summed up:
as §1

Experiment [3] has as its system Oryctolagus cuniculus. In words: Antiglaucoma activity in normotensive New Zealand rabbit model assessed as decrease in intraocular pressure at 2% administered to eye vitreous by tanometric analysis. It counts as functional.
For another experiment, the target named is Carbonic anhydrase 12 (Homo sapiens, UniProt O43570). The experiment can be described thus: Inhibition of recombinant human CA12 transmembrane isoform preincubated for 15 mins by stopped-flow CO2 hydration assay.
For the next experiment, the target named is Carbonic anhydrase 1 (Homo sapiens, UniProt P00915). In words: Inhibition of recombinant human CA1 cytosolic isoform preincubated for 15 mins by stopped-flow CO2 hydration assay.
A further experiment deals with Carbonic anhydrase 2 (Homo sapiens, UniProt P00918). In words: Inhibition of recombinant human CA2 cytosolic isoform preincubated for 15 mins by stopped-flow CO2 hydration assay.
Experiment [4] concerns Oryctolagus cuniculus. In words: Antiglaucoma activity in hypertensive New Zealand albino rabbit model assessed as decrease in carbomer-induced intraocular pressure at 2% administered to eye after > 250 mins by tanometric analysis. It counts as functional, organism-based. Summed up:
as §1

The subject of experiment [5] is Oryctolagus cuniculus. The experiment can be described thus: Antiglaucoma activity in hypertensive New Zealand albino rabbit model assessed as decrease in carbomer-induced intraocular pressure at 2% administered to eye after 100 mins by tanometric analysis (reference value: 35 to 40 mmHg). The class given is functional. In short, it runs like this: as §1
Experiment [6] concerns Oryctolagus cuniculus. The experiment can be described thus: Antiglaucoma activity in hypertensive New Zealand albino rabbit model assessed as decrease in carbomer-induced intraocular pressure at 2% administered to eye after 150 mins by tanometric analysis. It counts as functional, organism-based. In short, it runs like this: as §1
Experiment [7] relates to Oryctolagus cuniculus. In words: Antiglaucoma activity in normotensive New Zealand rabbit model assessed as decrease in intraocular pressure administered to eye vitreous by tanometric analysis. It counts as functional, organism-based.

Chain of Carbonic anhydrase 1 (P00915 whole entry, canonical isoform): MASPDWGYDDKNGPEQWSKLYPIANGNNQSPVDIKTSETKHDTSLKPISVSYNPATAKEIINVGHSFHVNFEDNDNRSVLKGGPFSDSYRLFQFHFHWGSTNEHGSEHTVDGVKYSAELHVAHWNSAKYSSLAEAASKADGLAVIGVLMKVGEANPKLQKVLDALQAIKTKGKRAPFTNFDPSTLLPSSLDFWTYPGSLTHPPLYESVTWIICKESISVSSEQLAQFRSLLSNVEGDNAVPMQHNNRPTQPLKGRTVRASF
Chain of Carbonic anhydrase 12 (O43570 whole entry, canonical isoform): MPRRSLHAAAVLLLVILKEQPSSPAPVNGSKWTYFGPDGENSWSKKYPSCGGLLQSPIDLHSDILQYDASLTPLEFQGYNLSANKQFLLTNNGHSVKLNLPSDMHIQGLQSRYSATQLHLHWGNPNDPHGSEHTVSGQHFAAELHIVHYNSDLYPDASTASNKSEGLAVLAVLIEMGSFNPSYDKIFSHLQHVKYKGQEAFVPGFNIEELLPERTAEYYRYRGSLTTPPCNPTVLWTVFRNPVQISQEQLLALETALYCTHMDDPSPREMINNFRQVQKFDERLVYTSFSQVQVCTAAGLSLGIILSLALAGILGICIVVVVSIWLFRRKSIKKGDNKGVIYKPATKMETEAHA

For `CCOC(=S)S`, the Ki at Carbonic anhydrase 9 came to 566 nM.
Same read-out and setting: for `COC(=S)S` the value was 631 nM.
For `S=C([S-])OCCC12CC3CC(CC(C3)C1)C2.[K+]`, the Ki on Carbonic anhydrase 9 came to 779 nM. Further, in the experiment with Oryctolagus cuniculus [1], the result was Active. Moreover, the Activity is recorded as 4 mmHg in the experiment on Oryctolagus cuniculus [2] and 1 mmHg with Oryctolagus cuniculus [3].
As for `CN(C)CCOCCOC(=S)[S-].[K+]`, the inhibitory constant (Ki) on Carbonic anhydrase 9 came out at 831 nM. Moreover, in the experiment with Oryctolagus cuniculus [1], the result was Active. The results for the Activity with Oryctolagus cuniculus [2] and in the experiment with Oryctolagus cuniculus [3] were 4 mmHg and 1 mmHg, respectively.
For `S=C(S)SCc1ccccc1`, the inhibition constant (Ki) on Carbonic anhydrase 9 came to 7.8 nM.
Turning to `S=C([S-])OCCc1ccccn1.[K+]`, at Carbonic anhydrase 9, the inhibitory constant (Ki) turned out to be 4.3 nM. Also, the outcome in the experiment with Oryctolagus cuniculus [1] was Active. The Activity with Oryctolagus cuniculus [2] is given as 4 mmHg; with Oryctolagus cuniculus [3], 1 mmHg.
In the case of `S=C(S)OC1CCCC1`, the Ki was found to be 74.7 nM on Carbonic anhydrase 12, 47.2 nM on Carbonic anhydrase 9, 532 nM on Carbonic anhydrase 1 and 366 nM on Carbonic anhydrase 2.
`S=C([S-])OCC(c1ccccc1)c1ccccc1.[K+]`: the outcome with Oryctolagus cuniculus [4] and in the experiment with Oryctolagus cuniculus [1] was Active. In addition, the Ki on Carbonic anhydrase 9 is 58 nM. The Activity amounted to 12 mmHg in the experiment on Oryctolagus cuniculus [5] and 1 mmHg in the experiment on Oryctolagus cuniculus [3].
As to `N#CNC(=S)S`, the Ki on Carbonic anhydrase 9 was 678 nM.
In the case of `S=C(S)OC1CC2CC1C1CCCC21` (centres undefined), the inhibition constant (Ki) on Carbonic anhydrase 12 was 835 nM; on Carbonic anhydrase 9 it was 643 nM; on Carbonic anhydrase 1, 63.4 nM; on Carbonic anhydrase 2, 6.6 nM.
`S=C(S)OC1CCCCC1`: the Ki at Carbonic anhydrase 9 came to 78.8 nM.
As for `CC(C)CCOC(=S)S`, the Ki on Carbonic anhydrase 9 was 322 nM.
On the same count and under the same terms, for `CCCCCOC(=S)S` the value was 403 nM; for `CN(C)CCOC(=S)S`, 760 nM.
The same measure, in the same setting: the value for `CCCCCCCCOC(=S)S` was 72.1 nM.
On to `CCN[C@H]1C[C@H](C)S(=O)(=O)c2sc(S(N)(=O)=O)cc21`, for which the result with Oryctolagus cuniculus [6] and in the experiment on Oryctolagus cuniculus [7] was inactive.
For `S=C(S)OCC12CC3CC(CC(C3)C1)C2`, the inhibitory constant (Ki) at Carbonic anhydrase 9 worked out at 776 nM.
In the case of `CC(C)(C)OC(=O)NCCCCOC(=S)[S-].[K+]`, on Carbonic anhydrase 9, the inhibition constant (Ki) was determined as 622 nM. Further, the outcome in the experiment with Oryctolagus cuniculus [1] was Active. Besides, the Activity in the experiment on Oryctolagus cuniculus [2] was 4 mmHg; in the experiment on Oryctolagus cuniculus [3], 1 mmHg.
On to `CC(C)(C)OC(=O)NCCCCCCOC(=S)S`, for which the Ki at Carbonic anhydrase 9 was determined as 765 nM.
With `CC(C)OC(=S)S`, the inhibitory constant (Ki) on Carbonic anhydrase 9 is 531 nM.
Still for that read-out and setting: the value for `S=C(S)OCc1ccccc1` was 8.1 nM.
